Source: PubChem BioAssay
Shown are actives, neighbours in structure and some others; about 6.8% of the full set was active somewhere.
HSF1 activator: increases HSF-1 driven luciferase reporter signal | NIH3T3-HGL HSF-1 luciferase reporter, MG132, 8 h; 100% = twice DMSO control signal | activation, % at 9 µM | 300,000 tested, 1.7% active;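 active = mean replicate activation of at least 50% with a set share of replicates each reaching 50%; inconclusive = only one of those two conditions met; inactive = mean below 50% and too few replicates reaching it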;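 note: 0% = median of the neutral control wells and 100% = twice that signal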
HSF1 inhib: HSF1 inhibition. NIH3T3-HGL HSE-luciferase, MG132-induced, luminescence 8 h; hits give low values. activity change, negative = inhibition, % at 7.5 µM (by protocol). 300,000 tested, 0.77% active. AID 2098;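 active = more than half of replicate wells show activity change below -50%, luminescence cut by over half; inconclusive = some wells, but at most half, below -50%; inactive = no replicate well below -50%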;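 note: luciferase reports HSF-1 transcriptional activity via heat shock element; 0% = median of DMSO wells and -100% = zero luminescence signal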
AI-2 QS modul: modulates the Vibrio harveyi AI-2 quorum sensing system. Vibrio harveyi JMH597 AI-2 luminescence/OD600 ratio, 9 h; hits give low values; strain lacks LuxN and CqsS sensors; 0 = neutral-control median. activity change, % at 7.5 µM. 300,000 tested, 0.4% active; in the data active = activity change below about -75%, passing the limit was not always enough; inconclusive = no clear call, values can overlap the other calls;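 note: luminescence divided by OD600 gain over 9 h not by final OD600 alone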
PHOSPHO1 inh: blocks human PHOSPHO1 phosphatase activity | Q8TCT1 | inhibition, % at 13.3 µM | AID 1565 | 290,000 tested, 1.1% active | recombinant PHOSPHO1, absorbance phosphatase assay; in the data active = inhibition above about 60%
Target sequence (Q8TCT1 whole entry, looked up): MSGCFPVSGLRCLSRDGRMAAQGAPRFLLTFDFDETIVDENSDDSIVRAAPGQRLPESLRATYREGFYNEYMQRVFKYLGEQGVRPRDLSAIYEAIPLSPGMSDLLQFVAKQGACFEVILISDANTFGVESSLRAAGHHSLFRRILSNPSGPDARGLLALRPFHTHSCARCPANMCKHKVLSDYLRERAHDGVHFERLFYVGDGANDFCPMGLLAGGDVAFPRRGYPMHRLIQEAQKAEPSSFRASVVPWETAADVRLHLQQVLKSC
HCV core dimer: HCV core protein dimerization inhibition | inhibition, % at 5 µM | TR-FRET GST/Flag-core106 dimerization, 1536-well | 300,000 tested, 0.33% active | AID 1899;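 active = inhibition above the mean of all tested compounds plus 3 SD, set per screening campaign, cut at about 45% in these data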
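System – GST-tagged and Flag-tagged HCV core protein residues 1-106 · Repeats – one well for each compound · Technique – TR-FRET 671 and 617 nm emission · Doses – one concentration, 5 µM, in 0.5% DMSO · Times – 4 h, 22.5 °C incubation · Also added – Eu donor and XL665 acceptor anti-tag antibodies · Measure – percent inhibition of core106 dimerization signal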
ALR H2O2 inh: inhibitors of human sulfhydryl oxidase ALR; purified ALR, DTT oxidation, H2O2 HRP-luminol luminescence; 290,000 tested, 3.8% active; inhibition, % (no concentration beside the values); AID 485317; P55789;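 active = mean replicate inhibition above about 79%, with every replicate also reaching it, limit read from the data; inconclusive = only one of the two criteria met; inactive = mean below limit and not every replicate reaching it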
Target sequence (P55789 whole entry, looked up): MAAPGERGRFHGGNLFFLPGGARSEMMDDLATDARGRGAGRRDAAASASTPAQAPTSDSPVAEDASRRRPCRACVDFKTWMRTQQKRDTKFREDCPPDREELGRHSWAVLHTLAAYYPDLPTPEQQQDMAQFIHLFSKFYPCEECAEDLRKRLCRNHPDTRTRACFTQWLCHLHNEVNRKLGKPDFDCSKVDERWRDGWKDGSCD
An asterisk follows results filed as active.

Results for CCNC(=O)C(C)Sc1ccc(Cl)cc1 (stereo not drawn) ?
HSF1 activator: -2; HSF1 inhib: 5; AI-2 QS modul: 21; PHOSPHO1 inh: -2; HCV core dimer: 1; ALR H2O2 inh: -17

Results for CCOC(=O)CN1C(=O)NC2(CCCc3ccccc32)C1=O (stereo not drawn) ?
HSF1 activator: 8; HSF1 inhib: 0; AI-2 QS modul: 13; PHOSPHO1 inh: 28; HCV core dimer: 2

What do the screens show for `O=C(C[C@H]1C/C=C\CC[C@H](Cc2ccc(F)cc2)C(=O)OCCNC1=O)NCCO`?
ALR H2O2 inh: -1

How did CCOC(=O)C1(Cc2cccc(F)c2)CCN(C(=O)c2cnc(C)cn2)CC1 do in these assays?
HSF1 activator: -1; HSF1 inhib: 3; AI-2 QS modul: -9; PHOSPHO1 inh: 30; HCV core dimer: -4; ALR H2O2 inh: -4

What do the screens show for `CCOC(=O)C1Nc2ccc(C)cc2C2C=CCC12` (stereo not drawn)?
HSF1 activator: -12; HSF1 inhib: 4; AI-2 QS modul: 1; HCV core dimer: 38; ALR H2O2 inh: 10

Results for CC1=NN(C(=O)c2cc(C)nn2C)C(O)(C(F)(F)F)C1 (stereo not drawn) ?
HSF1 activator: -4; HSF1 inhib: 3; AI-2 QS modul: 10; PHOSPHO1 inh: -8; HCV core dimer: -5; ALR H2O2 inh: 3

Results for Cc1nn(-c2cccc(Cl)c2)c2c1C(c1ccncc1)C(C#N)=C(N)O2 (stereo not drawn) ?
HSF1 activator: 82*; HSF1 inhib: 67; AI-2 QS modul: -6; PHOSPHO1 inh: -7; HCV core dimer: 0; ALR H2O2 inh: 33

What do the screens show for `CC(=O)Nc1sc(C)c(C)c1C(=O)OCC(=O)Nc1ccccc1`?
ALR H2O2 inh: -3

What do the screens show for `O=C(O)C1CCCCC1C(=O)Nc1ccc2c(c1)CCC2` (stereo not drawn)?
HSF1 activator: 123*; HSF1 inhib: 84; AI-2 QS modul: -2; PHOSPHO1 inh: -1; HCV core dimer: -2; ALR H2O2 inh: -7

Results for Cc1nc2sc(C(c3ccc(F)cc3)N3CCOCC3)c(O)n2n1 (stereo not drawn) ?
HSF1 activator: -4; HSF1 inhib: -1; AI-2 QS modul: 3; PHOSPHO1 inh: 25; HCV core dimer: -8; ALR H2O2 inh: -10

How did O=c1c(-c2ccc(O)cc2)coc2cc(OC3OC(CO)C(O)C(O)C3O)ccc12 (stereo not drawn) do in these assays?
HSF1 activator: 10; HSF1 inhib: -1; AI-2 QS modul: 26; PHOSPHO1 inh: 13; HCV core dimer: -14; ALR H2O2 inh: 99*

How did CCc1ccc(NC(=O)c2cnn(-c3ccccc3)c2C)cc1 do in these assays?
HSF1 activator: 57*; HSF1 inhib: 23; AI-2 QS modul: 18; PHOSPHO1 inh: 0; HCV core dimer: -6; ALR H2O2 inh: -7

How did Cc1ccc(S(=O)(=O)NC(C)(C)CSc2nncn2N)cc1 do in these assays?
HSF1 activator: -83; HSF1 inhib: -77*; AI-2 QS modul: 5; PHOSPHO1 inh: 4; HCV core dimer: 1; ALR H2O2 inh: -8

How did O=C(Nc1cccc(C(F)(F)F)c1)C(Sc1cccc[n+]1[O-])c1ccccc1 (stereo not drawn) do in these assays?
HSF1 activator: 20; HSF1 inhib: 4; AI-2 QS modul: 33; PHOSPHO1 inh: 3; HCV core dimer: -5; ALR H2O2 inh: 78*

Results for O=C(c1cc(Cl)ccc1Cl)N1CCOCC1 ?
HSF1 activator: -78; HSF1 inhib: -72*; AI-2 QS modul: 35; PHOSPHO1 inh: 11; HCV core dimer: -14; ALR H2O2 inh: -20

What do the screens show for `COc1ccc(-c2cc(-c3ccc(OC)c(OC)c3)n[nH]2)c(O)c1`?
HSF1 activator: 11; HSF1 inhib: 15; AI-2 QS modul: 8; PHOSPHO1 inh: 11; HCV core dimer: -10; ALR H2O2 inh: 13

Results for CCN(CC(=O)Nc1c(F)cccc1F)C(=O)CCc1nc2cc(S(=O)(=O)N3CCOCC3)ccc2n1C ?
HSF1 activator: 8; HSF1 inhib: 9; AI-2 QS modul: 22; HCV core dimer: 1; ALR H2O2 inh: -1

Results for COC(=O)Nc1ccc(S(=O)(=O)N2CCCC(C(=O)NCC3CCCO3)C2)cc1 (stereo not drawn) ?
ALR H2O2 inh: -7

What do the screens show for `CCN(CC)c1ccc(NC(=S)NC(=O)c2cccs2)cc1`?
HSF1 activator: 44; HSF1 inhib: 2; AI-2 QS modul: 65; PHOSPHO1 inh: 22; HCV core dimer: 1; ALR H2O2 inh: 98*

Results for C(=C/c1ccnc2nc(SC/C=C/c3ccccc3)nn12)/c1ccccc1 ?
HSF1 activator: 101*; HSF1 inhib: 61; AI-2 QS modul: 10; PHOSPHO1 inh: 12; HCV core dimer: 4; ALR H2O2 inh: 0

What do the screens show for `Cc1ccc(CCNC(=O)C2CCCN(c3ncnc4c3nc3n4CCCCC3)C2)cc1` (stereo not drawn)?
HSF1 activator: 19; HSF1 inhib: -1; AI-2 QS modul: 3; PHOSPHO1 inh: 80*; HCV core dimer: 1; ALR H2O2 inh: -3

How did O=C(Cn1cnc2sc(-c3ccccc3)cc2c1=O)NCc1ccco1 do in these assays?
PHOSPHO1 inh: 41; HCV core dimer: 65*; ALR H2O2 inh: 2

Results for CC(C)CN(C(=O)COC(=O)CCCc1c[nH]c2ccccc12)c1c(N)n(Cc2ccccc2)c(=O)[nH]c1=O ?
HSF1 activator: -3; HSF1 inhib: 4; AI-2 QS modul: 23; PHOSPHO1 inh: 13; HCV core dimer: 6; ALR H2O2 inh: 1

Results for CCCCNC(=O)CSc1nc(COc2ccccc2)nc2ccccc12 ?
HSF1 activator: 23; HSF1 inhib: 14; AI-2 QS modul: 10; PHOSPHO1 inh: -7; HCV core dimer: 6; ALR H2O2 inh: 9

What do the screens show for `Oc1ccccc1N1CCN(c2ncnc3scc(-c4ccc(F)cc4)c23)CC1`?
HSF1 activator: -87; HSF1 inhib: -83*; AI-2 QS modul: 1; PHOSPHO1 inh: 2; HCV core dimer: 7; ALR H2O2 inh: 10

What do the screens show for `Cc1ccc(-c2csc3nc[nH]c(=O)c23)c(C)c1`?
HSF1 activator: 95*; HSF1 inhib: 45; AI-2 QS modul: -6; PHOSPHO1 inh: 30; HCV core dimer: -2; ALR H2O2 inh: -1

What do the screens show for `CC(C)NC(=O)CC1Nc2c3ccccc3nc(=S)n2C1=O` (stereo not drawn)?
HSF1 activator: 33; HSF1 inhib: -1; AI-2 QS modul: 20; PHOSPHO1 inh: -6; HCV core dimer: 2; ALR H2O2 inh: 88*

How did C=CCn1c(OCc2ccccc2)n[nH]c1=S do in these assays?
HSF1 activator: 9; HSF1 inhib: -8; AI-2 QS modul: 17; PHOSPHO1 inh: -91; HCV core dimer: -5; ALR H2O2 inh: 96*
